Results filed as inconclusive are left out.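 Rule for the calls, unless noted: active = viability at or below 27.92% in each of two runs, the all-compound median minus 4 SD; inconclusive = no clear call, values can overlap the other calls; inactive = the rest.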
Key:
[1] = OD615 S. cerevisiae growth inhibition, permissive medium, pilot counter-assay, permissive growth control for S. cerevisiae lifespan shortening project (AID 705;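 active = growth inhibition above 25% in both replicates, a cutoff set 3 SD above the mean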); conditions: OD615, 24 h, at 10 µM, hits give high values
Procedure, shortened: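 System: Engineered DeaD yeast | Buffer or medium: SC raffinose/galactose permissive medium | Incubation: Cells pre-grown 4 h, then 24 h compound exposure, 30 °C humidified | Measured by: Absorbance (optical density) at 615 nm | Read-out: Reduction in yeast growth (OD615)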

[2] = Restrictive medium S. cerevisiae growth inhibition, OD615, pilot screen of yeast lifespan reduction project, restrictive growth control (AID 706;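 active = growth inhibition above a set limit, 3 SD over mean compound inhibition, in both replicates, cut at about 43% in these data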;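 note: modified DeaD lifespan yeast strain shifted to restrictive glucose medium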); conditions: OD615, 48 h, at 10 µM, hits give high values
Procedure, shortened: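 Material: modified S. cerevisiae; Medium: glucose-based CSMM-D restrictive medium; Compound dosing: one concentration, 10 µM final, 0.25% DMSO; Incubation: 48 h compound exposure at 30 °C; Measured by: OD615.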

[3] = viability gain of MRP-1-high H69AR cells under doxorubicin, pilot screen, MRP-1 activator project, CellTiter-Glo, duplicate (AID 807;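 active = viability increase at or above a cutoff of the median across tested compounds plus 3 SD, cut at about 8.5% in these data, passing the limit was not always enough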;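 note: compound pretreatment 18-22 h then 72 h combined with doxorubicin; 0% = doxorubicin alone and 100% = vehicle without doxorubicin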); conditions: H69AR viability with doxorubicin, CellTiter-Glo luminescence; at 10 µM; hits give high values
[4] = growth suppression of beta-catenin knockout HCT116, pilot screen, human colon tumor cells (AID 823;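 active = cell viability at or below a set limit in both duplicate runs, the limit being the all-compound median minus 4 SD, cut at about 23% in these data, passing the limit was not always enough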;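 note: 0% = wells killed by 20 µM Hyamine and 100% = untreated DMSO cell wells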); conditions: CellTiter-Glo, 60 h, at 10 µM, hits give low values
[5] = growth suppression of PTEN-deleted HCT116, pilot screen, cell-based, HCT116 clonal line, CellTiter-Glo (AID 824); conditions: 60 h, at 10 µM, hits give low values;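 note: 0% = 20 µM Hyamine control and 100% = vehicle cell control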
[6] = inhibitors of the yeast RAM network, pilot screen, dse1pr::URA3 reporter, 5-FOA selection (AID 869;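 active = inhibition over a set limit, the all-compound mean plus 3 SD, in both replicate runs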;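 note: 0% = DMSO wells with no growth and 100% = 10 µM 1-NA-PP1 with full growth; RAM network block rescues cells from 5-FOA so hits raise OD615 growth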); conditions: S. cerevisiae dse1pr::URA3 5-FOA growth, OD615, 2 d; at 10 µM; hits give high values; strain carries analog-sensitive mutant Cbk1 kinase
[7] = RAM signaling pathway blockade in yeast – S. cerevisiae, Pdr1DBD-CYC8 efflux-inhibited sensitized strain, primary screen (AID 1298;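 active = RAM network inhibition above 8.4% in each of two replicates, 3 SD over the compound average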;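 note: 0% = DMSO untreated cells without growth and 100% = 10 µM 1-NA-PP1 full growth; higher means more yeast growth rescued from 5-FOA killing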); conditions: S. cerevisiae cbk1-as DSE1-URA3 strain, 5-FOA growth OD615, 2 d; at 50 µM; hits give high values

COC(=O)c1c(NC(=O)CCCC(=O)O)sc(C)c1C
inactive: growth inhibition [1] -6.98% | growth inhibition [2] 3.54% | viability increase [3] -3.07% | viability [4] 91.8% | viability [5] 87.9% | inhibition [6] 0.305% | RAM network inhibition [7] 3.63%

COc1cccc(NC=C2C(=O)OC3(CCCCC3)OC2=O)c1
inactive: growth inhibition [1] -8.74% | growth inhibition [2] 5.97% | viability increase [3] -1.85% | viability [4] 95.1% | viability [5] 104% | inhibition [6] 2.04% | RAM network inhibition [7] 5.16%

CCOc1ccc(N(CC(=O)Nc2nccs2)S(=O)(=O)c2c(C)noc2C)cc1
inactive: growth inhibition [1] -3.78% | growth inhibition [2] 5.32% | viability increase [3] -1.1% | viability [4] 97.5% | viability [5] 89.1% | inhibition [6] 1.25% | RAM network inhibition [7] 8.94%

COc1ccc(C(=O)Nc2cccnc2)cc1S(=O)(=O)N1CCOCC1
inactive: growth inhibition [1] -8.01% | growth inhibition [2] -10.6% | viability increase [3] -0.17% | viability [4] 103% | viability [5] 99.1% | inhibition [6] 0.84% | RAM network inhibition [7] 0.46%

O=C(NC1CCCC1)C1C2C=CC3(CN(Cc4cccs4)C(=O)C13)O2 (configuration not stated)
inactive: growth inhibition [1] -17.8% | growth inhibition [2] -17.1% | viability increase [3] -1.96% | viability [4] 94.8% | viability [5] 101% | inhibition [6] 0.615% | RAM network inhibition [7] 5%

C=CCn1c(CSc2nc3ccccc3s2)nnc1SCC(=O)OCC
inactive: growth inhibition [1] -1.57% | growth inhibition [2] 27.4% | viability increase [3] -0.04% | viability [4] 97.6% | viability [5] 101% | inhibition [6] -0.335% | RAM network inhibition [7] 9.66%

COc1ccc(-c2cc(C(=O)O)c3ccccc3n2)c(OC)c1
inactive: growth inhibition [1] -10.4% | growth inhibition [2] 0.26% | viability increase [3] -2.6% | viability [4] 82.2% | viability [5] 89.3% | inhibition [6] 1.47% | RAM network inhibition [7] 5.56%

Cc1cc(Nc2cccc(C)c2C)n2nc(C)nc2n1
inactive: growth inhibition [1] -17% | growth inhibition [2] -8.21% | viability increase [3] -1.13% | viability [4] 102% | viability [5] 98.3% | inhibition [6] 1.25% | RAM network inhibition [7] 3.39%

COc1cccc(-n2c(Cc3cc(=O)[nH]c(=O)[nH]3)nnc2SCC(=O)N2CCCCCC2)c1
inactive: growth inhibition [1] -10.1% | growth inhibition [2] -12.1% | viability increase [3] -0.94% | viability [4] 99.3% | viability [5] 98.5% | inhibition [6] -0.735% | RAM network inhibition [7] 7.07%

CC1CC(C)CN(C(=O)c2cn(C)c3ccc(S(=O)(=O)N(C)C)cc3c2=O)C1 (configuration not stated)
inactive: growth inhibition [1] -4.13% | growth inhibition [2] 14.5% | viability increase [3] -0.59% | viability [4] 114% | viability [5] 104% | inhibition [6] 2.47% | RAM network inhibition [7] 2.05%

c1ccc(COc2nsnc2N2CCOCC2)cc1
inactive: growth inhibition [1] 6.21% | growth inhibition [2] 13.8% | viability increase [3] -1.67% | viability [4] 107% | viability [5] 86.5% | inhibition [6] 0.145% | RAM network inhibition [7] 1.41%

COc1ccc(CNC(=O)C2CCN(S(=O)(=O)c3cccc4cccnc34)CC2)cc1
inactive: growth inhibition [1] -9.14% | growth inhibition [2] 3.15% | viability increase [3] 0.11% | viability [4] 99.9% | viability [5] 92.2% | inhibition [6] 2.6% | RAM network inhibition [7] 2.66%

Cc1ccc(-c2n[nH]c(=S)n2C)cc1
inactive: growth inhibition [1] -2.22% | growth inhibition [2] 11.2% | viability increase [3] -1.46% | viability [4] 97.5% | viability [5] 101% | inhibition [6] 2.21% | RAM network inhibition [7] 3.7%

O=C(NCCn1ccc2ccccc21)c1ccc2c(c1)OCO2
inactive: growth inhibition [1] -2.72% | growth inhibition [2] -4.68% | viability increase [3] 0.1% | viability [4] 101% | viability [5] 94.4% | inhibition [6] 0.58% | RAM network inhibition [7] 6.97%

COCC(=O)NCCc1nc2ccccc2[nH]1
inactive: growth inhibition [1] -0.385% | growth inhibition [2] 1.45% | viability increase [3] -2.27% | viability [4] 98.7% | viability [5] 99.1% | inhibition [6] -0.325% | RAM network inhibition [7] 0.89%

O=C(CSc1nnc2sc3ccccc3n12)NCc1ccc2c(c1)OCO2
inactive: growth inhibition [1] 1.77% | growth inhibition [2] 20.7% | viability increase [3] -1.52% | viability [4] 104% | viability [5] 101% | inhibition [6] 0.245% | RAM network inhibition [7] 4.54%

Cc1ccc(NC(=O)c2c(O)c3ccccc3n(C)c2=O)nc1
inactive: growth inhibition [1] -3.92% | growth inhibition [2] 9.36% | viability increase [3] -5.52% | viability [4] 75.3% | viability [5] 70.2% | inhibition [6] 0.36% | RAM network inhibition [7] -1.46%

Cc1ccccc1OCc1nc(-c2ccc(-n3cccc3)cc2)no1
inactive: growth inhibition [1] -22.8% | growth inhibition [2] -18.9% | viability increase [3] -0.53% | viability [4] 81.3% | viability [5] 84% | inhibition [6] 2% | RAM network inhibition [7] 5.61%

O=C(CN(Cc1ccc(F)cc1)S(=O)(=O)c1ccccc1)N1CCCCC1
inactive: growth inhibition [1] -9.46% | growth inhibition [2] -3.51% | viability increase [3] -2.51% | viability [4] 97.3% | viability [5] 89.8% | inhibition [6] 0.975% | RAM network inhibition [7] 4.25%

Clc1ccccc1CSc1nnc(-c2cccnc2)n1Cc1ccco1
inactive: growth inhibition [1] 2.38% | growth inhibition [2] 23.5% | viability increase [3] -4.89% | viability [4] 90.4% | viability [5] 91% | inhibition [6] 1.38% | RAM network inhibition [7] 4.7%

CN(C)c1nc(Oc2ccc(C(=O)OCC(=O)Nc3ccccc3)cc2)nc(N(C)C)n1
inactive: growth inhibition [1] 5.09% | growth inhibition [2] 5.01% | viability increase [3] -3.31% | viability [4] 95.6% | viability [5] 94.3% | inhibition [6] 2.15% | RAM network inhibition [7] 1.24%

CC(=O)NCCn1c(C)cc2ccccc21
inactive: growth inhibition [1] 2.67% | growth inhibition [2] -0.185% | viability increase [3] -0.52% | viability [4] 95.3% | viability [5] 105% | inhibition [6] 0.97% | RAM network inhibition [7] 0.86%

CC(=O)Nc1nonc1-c1nc2ccccc2n1Cc1nnc(C)o1
inactive: growth inhibition [1] 3.66% | growth inhibition [2] 2.84% | viability increase [3] -3.32% | viability [4] 99.7% | viability [5] 97.1% | inhibition [6] 2.09% | RAM network inhibition [7] 1.99%

Nc1ccc(OCc2ccccc2)cc1
inactive: growth inhibition [1] -14.4% | growth inhibition [2] -9.93% | viability increase [3] -4.17% | viability [4] 98.7% | viability [5] 89.4% | inhibition [6] 1.9% | RAM network inhibition [7] 5.27%

CCOC(=O)N1CCN(C(=O)CSc2nc3c([nH]c4ccccc43)c(=O)n2C)CC1
inactive: growth inhibition [1] 1.46% | growth inhibition [2] -8.89% | viability increase [3] -4.86% | viability [4] 91.1% | viability [5] 82.2% | inhibition [6] 2.34% | RAM network inhibition [7] 3.41%

CCCn1c(CN2CCCCC2C)nc2c1c(=O)n(C)c(=O)n2C (configuration not stated)
inactive: growth inhibition [1] -7.96% | growth inhibition [2] -3.75% | viability increase [3] -0.39% | viability [4] 88.7% | viability [5] 83.9% | inhibition [6] 1.64% | RAM network inhibition [7] 8.45%

O=C1C2CC=C(Cl)CC2C(=O)N1CC1Cc2ccccc2CO1 (configuration not stated)
inactive: growth inhibition [1] -5.07% | growth inhibition [2] 0.875% | viability increase [3] 1.29% | viability [4] 96.2% | viability [5] 101% | inhibition [6] 2.77% | RAM network inhibition [7] -2.81%

CC(=O)C1=C(C)N=c2s/c(=C/c3ccc4c(c3)OCO4)c(=O)n2C1c1ccc(N(C)C)cc1 (configuration not stated)
inactive: growth inhibition [1] -9.92% | growth inhibition [2] -9.9% | viability increase [3] -1.24% | viability [4] 93.2% | viability [5] 89.5% | inhibition [6] 1.13% | RAM network inhibition [7] 4.19%

Cn1cnnc1SCC(=O)Nc1ccccc1
inactive: growth inhibition [1] -6.99% | growth inhibition [2] -16.3% | viability increase [3] 2.03% | viability [4] 100% | viability [5] 102% | inhibition [6] -0.32% | RAM network inhibition [7] 1.79%

c1ccc(CNc2nc3ccccc3[nH]2)cc1
inactive: growth inhibition [1] -4.7% | growth inhibition [2] 2.9% | viability increase [3] -5.29% | viability [4] 75.8% | viability [5] 80.7% | inhibition [6] 1.3% | RAM network inhibition [7] 0.44%

CCCCCn1c(=O)[nH]c2cc(C(=O)NCCCN3CCC(C)CC3)ccc2c1=O
inactive: growth inhibition [1] -6.26% | growth inhibition [2] 3.06% | viability increase [3] -6.38% | viability [4] 56.6% | viability [5] 61.9% | inhibition [6] 0.015% | RAM network inhibition [7] 3.34%

Cn1c(Cn2c(=O)sc3ccccc32)nnc1SCC(=O)Nc1cccc(F)c1
inactive: growth inhibition [1] -12% | growth inhibition [2] -5.46% | viability increase [3] -2.58% | viability [4] 97.3% | viability [5] 93.4% | inhibition [6] 1.9% | RAM network inhibition [7] 1.86%

COC(=O)C1C2C=CC3(CN(c4ccc(Cl)c(F)c4)C(=O)C13)O2 (configuration not stated)
inactive: growth inhibition [1] -5.96% | growth inhibition [2] 0.405% | viability increase [3] -1.28% | viability [4] 94.6% | viability [5] 91.8% | inhibition [6] 1.67% | RAM network inhibition [7] 2.93%

CCc1ccccc1NC1c2ccccc2C(=O)N1Cc1ccco1 (configuration not stated)
inactive: growth inhibition [1] -4.26% | growth inhibition [2] 12.8% | viability increase [3] -4.71% | viability [4] 97.1% | viability [5] 84.8% | inhibition [6] 2.31% | RAM network inhibition [7] 3.95%

Cn1c(=O)oc2cc(S(=O)(=O)N3CCCC(C(=O)NCCN4CCOCC4)C3)ccc21 (configuration not stated)
inactive: growth inhibition [1] -1% | growth inhibition [2] 10.4% | viability increase [3] -0.15% | viability [4] 103% | viability [5] 108% | inhibition [6] 0.68% | RAM network inhibition [7] 4.15%

CSc1ccc(S(=O)(=O)N2CCN(Cc3ccc4c(c3)OCO4)CC2)cc1
inactive: growth inhibition [1] -2.74% | growth inhibition [2] 14.3% | viability increase [3] -4.46% | viability [4] 88.1% | viability [5] 86.3% | inhibition [6] 0.865% | RAM network inhibition [7] 6.37%

Source: PubChem BioAssay
